Tested on: U2OS
Test: Multiplex assay against U2OS
Type: toxicity, cell-based
Conditions: human
Summary of the method: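 Per cents of healthy-nucleus cells form the tubulin, mitochondrial-mass and membrane-permeability phenotype values. Live cells were stained at seeding with Hoechst33342, BioTracker Green Microtubule Cytoskeleton Dye, MitoTracker Red and Annexin V Alexa Fluor 680. After compound addition they were imaged on a CQ1 microscope at 37°C and 5% CO2, and CellPathfinder machine-learning gating split them into Hoechst high-intensity objects or normal cells, normal cells into healthy, pyknosed or fragmented nuclei, and pyknosed cells into mitotic or apoptotic.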

[1] = 12 h, 1 µM, compound concentration 1 uM, replicate 1
[2] = 12 h, 1 µM, compound concentration 1 uM, replicate 2
[3] = 12 h, 10 µM, compound concentration 10 uM, replicate 1
[4] = 12 h, 10 µM, compound concentration 10 uM, replicate 2
[5] = 24 h, 1 µM, compound concentration 1 uM, replicate 1
[6] = 24 h, 1 µM, compound concentration 1 uM, replicate 2
[7] = 24 h, 10 µM, compound concentration 10 uM, replicate 1
[8] = 24 h, 10 µM, compound concentration 10 uM, replicate 2
[9] = 48 h, 1 µM, compound concentration 1 uM, replicate 1
[10] = 48 h, 1 µM, compound concentration 1 uM, replicate 2
[11] = 48 h, 10 µM, compound concentration 10 uM, replicate 1
[12] = 48 h, 10 µM, compound concentration 10 uM, replicate 2

Cl.Cl.OCCOCCN1CCN(C(c2ccccc2)c2ccc(Cl)cc2)CC1 (stereo not drawn) [HYDROXYZINE HYDROCHLORIDE]
Population Apoptotic (%) [1]: 60% | Population Fragmented Nuclei (%) [1]: 29% | Population Healthy Nuclei (%) [1]: 61% | Population Hoechst High Intensity Objects (%) [1]: 0% | Population Membrane Permeable-Phenotype (%) [1]: 11% | Population Mitochondria Different-Phenotype (%) [1]: 4% | Population Mitotic Cells (%) [1]: 40% | Population Normal (%) [1]: 99% | Population Pyknosed Nuclei (%) [1]: 9% | Population Tubulin-Different-Phenotype (%) [1]: 7% | Total Cell Count [1]: 208 | Population Apoptotic (%) [2]: 80% | Population Fragmented Nuclei (%) [2]: 13% | Population Healthy Nuclei (%) [2]: 78% | Population Hoechst High Intensity Objects (%) [2]: 1% | Population Membrane Permeable-Phenotype (%) [2]: 9% | Population Mitochondria Different-Phenotype (%) [2]: 6% | Population Mitotic Cells (%) [2]: 20% | Population Normal (%) [2]: 98% | Population Pyknosed Nuclei (%) [2]: 7% | Population Tubulin-Different-Phenotype (%) [2]: 8% | Total Cell Count [2]: 139 | Population Apoptotic (%) [3]: 58% | Population Fragmented Nuclei (%) [3]: 20% | Population Healthy Nuclei (%) [3]: 66% | Population Hoechst High Intensity Objects (%) [3]: 1% | Population Membrane Permeable-Phenotype (%) [3]: 9% | Population Mitochondria Different-Phenotype (%) [3]: 10% | Population Mitotic Cells (%) [3]: 41% | Population Normal (%) [3]: 98% | Population Pyknosed Nuclei (%) [3]: 13% | Population Tubulin-Different-Phenotype (%) [3]: 6% | Total Cell Count [3]: 316 | Population Apoptotic (%) [4]: 88% | Population Fragmented Nuclei (%) [4]: 26% | Population Hoechst High Intensity Objects (%) [4]: 2% | Population Membrane Permeable-Phenotype (%) [4]: 5% | Population Mitochondria Different-Phenotype (%) [4]: 7% | Population Mitotic Cells (%) [4]: 11% | Population Normal (%) [4]: 97% | Population Pyknosed Nuclei (%) [4]: 6% | Population Tubulin-Different-Phenotype (%) [4]: 7% | Total Cell Count [4]: 141 | Population Apoptotic (%) [5]: 96% | Population Fragmented Nuclei (%) [5]: 25% | Population Healthy Nuclei (%) [5]: 63% | Population Hoechst High Intensity Objects (%) [5]: 1% | Population Membrane Permeable-Phenotype (%) [5]: 8% | Population Mitochondria Different-Phenotype (%) [5]: 4% | Population Mitotic Cells (%) [5]: 4% | Population Normal (%) [5]: 98% | Population Pyknosed Nuclei (%) [5]: 10% | Population Tubulin-Different-Phenotype (%) [5]: 7% | Total Cell Count [5]: 232 | Population Apoptotic (%) [6]: 77% | Population Fragmented Nuclei (%) [6]: 9% | Population Healthy Nuclei (%) [6]: 77% | Population Hoechst High Intensity Objects (%) [6]: 2% | Population Membrane Permeable-Phenotype (%) [6]: 5% | Population Mitochondria Different-Phenotype (%) [6]: 1% | Population Mitotic Cells (%) [6]: 22% | Population Normal (%) [6]: 97% | Population Pyknosed Nuclei (%) [6]: 12% | Population Tubulin-Different-Phenotype (%) [6]: 1% | Total Cell Count [6]: 148 | Population Apoptotic (%) [7]: 73% | Population Fragmented Nuclei (%) [7]: 23% | Population Healthy Nuclei (%) [7]: 63% | Population Hoechst High Intensity Objects (%) [7]: 2% | Population Membrane Permeable-Phenotype (%) [7]: 10% | Population Mitochondria Different-Phenotype (%) [7]: 8% | Population Mitotic Cells (%) [7]: 26% | Population Normal (%) [7]: 97% | Population Pyknosed Nuclei (%) [7]: 12% | Population Tubulin-Different-Phenotype (%) [7]: 4% | Total Cell Count [7]: 359 | Population Apoptotic (%) [8]: 61% | Population Fragmented Nuclei (%) [8]: 31% | Population Healthy Nuclei (%) [8]: 60% | Population Membrane Permeable-Phenotype (%) [8]: 12% | Population Mitochondria Different-Phenotype (%) [8]: 13% | Population Mitotic Cells (%) [8]: 38% | Population Pyknosed Nuclei (%) [8]: 7% | Population Tubulin-Different-Phenotype (%) [8]: 9% | Total Cell Count [8]: 168 | Population Apoptotic (%) [9]: 89% | Population Fragmented Nuclei (%) [9]: 24% | Population Healthy Nuclei (%) [9]: 62% | Population Hoechst High Intensity Objects (%) [9]: 2% | Population Membrane Permeable-Phenotype (%) [9]: 4% | Population Mitochondria Different-Phenotype (%) [9]: 3% | Population Mitotic Cells (%) [9]: 10% | Population Normal (%) [9]: 97% | Population Pyknosed Nuclei (%) [9]: 13% | Population Tubulin-Different-Phenotype (%) [9]: 4% | Total Cell Count [9]: 300 | Population Apoptotic (%) [10]: 90% | Population Fragmented Nuclei (%) [10]: 14% | Population Healthy Nuclei (%) [10]: 76% | Population Membrane Permeable-Phenotype (%) [10]: 5% | Population Pyknosed Nuclei (%) [10]: 8% | Population Tubulin-Different-Phenotype (%) [10]: 0% | Total Cell Count [10]: 230 | Population Apoptotic (%) [11]: 83% | Population Fragmented Nuclei (%) [11]: 17% | Population Healthy Nuclei (%) [11]: 68% | Population Hoechst High Intensity Objects (%) [11]: 2% | Population Membrane Permeable-Phenotype (%) [11]: 8% | Population Mitochondria Different-Phenotype (%) [11]: 6% | Population Mitotic Cells (%) [11]: 16% | Population Normal (%) [11]: 97% | Population Pyknosed Nuclei (%) [11]: 13% | Population Tubulin-Different-Phenotype (%) [11]: 4% | Total Cell Count [11]: 456 | Population Fragmented Nuclei (%) [12]: 27% | Population Healthy Nuclei (%) [12]: 64% | Population Hoechst High Intensity Objects (%) [12]: 5% | Population Membrane Permeable-Phenotype (%) [12]: 10% | Population Mitochondria Different-Phenotype (%) [12]: 5% | Population Normal (%) [12]: 94% | Population Pyknosed Nuclei (%) [12]: 8% | Population Tubulin-Different-Phenotype (%) [12]: 5% | Total Cell Count [12]: 231

Reference: ChEMBL document CHEMBL5058577, “EUbOPEN Chemogenomics Library 2 (Multiplex)” (2022)
